# Insulin prom act: TRM-6 insulin promoter activation; TRM-6 cells, insulin promoter eGFP reporter, imaging; plate-scaled: unstimulated 0, stimulated control 100; activation, % at 2 µM; 130,000 compounds, 0.81% hits; AID 1296;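 active = activation at 2 µM above a set limit, confirmed on inspection of the cell images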;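 note: share of cells whose green reporter signal exceeds an intensity cutoff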
#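 material = TRM-6 human fetal islet cells, insulin promoter–eGFP reporter | input = 1,000 TRM-6 cells seeded per well | benchmarks = stimulated versus unstimulated wells as plate controls | measured by = automated fluorescence imaging of paraformaldehyde-fixed, Hoechst-counterstained cells, green channel | schedule = compound exposure 48 h, 37 °C | reagent = tamoxifen at 0.75 µM added at seeding for reporter induction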
# * hit, by the source's call. The sample as a whole holds a higher share of hits than the screen did.
SMILES,Insulin prom act
CCC(C)(C)NC(=O)C(c1ccncc1)N(Cc1ccc(C)cc1)C(=O)c1csnn1 (centres undefined),0
CN(CC(=O)Nc1cccc([N+](=O)[O-])c1)S(=O)(=O)c1ccccc1,0
O=C(O)c1ccc(COc2ccc(Cl)cc2)o1,8
CC(=O)c1ccc(NC(=O)c2cccs2)cc1,-3
O=C(Nc1ccncc1)c1cc(F)cc(F)c1,-3
CCN(CC)c1nc(C)nc2c1cnn2CCc1ccccc1,-9
CCNC(=O)COC(=O)CNC(=O)c1cc(Cl)cc([N+](=O)[O-])c1,-5
CC(C)C[C@@H]1NC(=O)[C@H](CO)NC(=O)c2cc([N+](=O)[O-])cc(I)c2OCC[C@@H](C(N)=O)NC1=O,-5
CC(C)C1Cc2[nH]c(=O)c(C(=O)O)cc2CO1 (centres undefined),106
NC(=O)C1(N2CCCCC2)CCN(C(=O)c2cccn3c(=O)c4cc(Cl)ccc4nc23)CC1,150*
CCOc1ccc2c(c1)-c1c(ssc1=S)C(C)(C)N2C(=O)c1ccco1,-7
N/C(=N\OC(=O)C1CCCCC1)c1ccccn1,0
COc1ccc(OC)c(S(=O)(=O)Nc2cccc(F)c2)c1,-4
COc1cccc(OC)c1OCCOc1ccccc1OC(C)C,6
O=C(O)CCCC(=O)N1N=C(c2ccccc2)CC1c1ccc2nccnc2c1 (centres undefined),-7
CCn1c(Cc2ccccc2)nnc1SCC(=O)Nc1ccc(OC)cc1,7
Cc1ccc(-c2nn(-c3cc(Cl)ccc3[N+](=O)[O-])c(=O)c3ccccc23)cc1,2
CC(Oc1ccc(Cl)cc1)c1ccnc(N)n1 (centres undefined),-9
CCOC(=O)C1CCN(C(=O)N(CC)CC)CC1,254*
CC(C)CNS(=O)(=O)c1ccc(CCC(=O)N2CCN(Cc3ccc4c(c3)OCO4)CC2)cc1,469*
CN(C)C=Nc1nonc1-c1ncn[nH]1,0
Cc1ccc(-c2nnn(CC(=O)N(Cc3ccccc3F)C(C(=O)NC3CCCC3)c3ccncc3)n2)o1 (centres undefined),231
Cc1nc2nc[nH]n2c(=O)c1CCC(C)C,0
O=C1/C(=C/c2ccc(F)cc2)CCC1C1CCCC1 (centres undefined),442*
CN(C)c1ccc(C(=S)N2CCOCC2)cc1,150*
SMILES,Insulin prom act
COc1ccc(C(=O)NC2=NCCS2)cc1S(=O)(=O)N1CCCCC1C (centres undefined),0
CN(C)c1ccc(/C=C2\CCC/C(=C\c3ccccc3)C2=O)cc1,120
Cc1cccc(NC(=O)CN2C(=O)N/C(=C/c3ccc(C)o3)C2=O)c1,10
Cc1ccc(C(=O)Cn2c(-c3ccccc3)noc2=O)cc1,-7
COC(=O)N[C@H](CC(C)=O)c1cccc(C(F)(F)F)c1,0
Cc1cc(C(F)F)n2ncc(C(=O)N3CCCCC3)c2n1,247
Cc1cc(C)nc(SCC(=O)OCC(=O)Nc2nc3ccccc3s2)n1,7
COc1cc(/C=C(\C#N)c2nc3ccccc3n2C)cc(OC)c1O,479*
Cc1ccc(C)c(C(=O)Cn2ncc(Cl)c(Cl)c2=O)c1,269
Cc1ccc(O)c(C(=O)/C=C/c2ccc3c(c2)OCCO3)c1,-7
CCOC(=O)c1ccccc1NC(=O)c1ccc(N(C)S(C)(=O)=O)cc1,388
CCOC(=O)N1CCN(CCC(=O)Nc2cc([N+](=O)[O-])ccc2OC)CC1,331*
COc1ccc(C(=O)/C=C/c2ccc(OC(=O)c3cc(OC)c(OC)c(OC)c3)cc2)cc1,8
Fc1ccc(CNc2nc(-c3ccccc3)nc3ccccc23)cc1,0
O=P(OC1CCCCC1)(OC1CCCCC1)C(O)c1ccccc1 (centres undefined),104*
CCn1c(SCC(=O)Nc2ccc(C(=O)OC)cc2)nc2cccnc21,127
Cc1nnc(SCCN2CCOCC2)c2nn(-c3ccccc3F)c(C)c12,8
Cc1cccc(NC(=O)CSc2nncn2-c2ccccn2)c1,4
Fc1ccc(C2c3[nH]c4ccccc4c3CCN2Cc2cccn2-c2ncccn2)cc1 (centres undefined),-7
Cc1c(OCc2ccccc2)c(=O)ccn1Cc1ccc(Cl)cc1,6
COC(=O)c1nn(-c2ccccc2)c(Cl)c1/C=N/OCc1ccc(Cl)cc1Cl,-7
O=Cc1cn(CC(=O)N2CCOCC2)c2ccccc12,411*
COc1ccc(-c2[nH]nc3c2C(c2ccc(OC(=O)N4CCOCC4)cc2)C(C#N)=C(N)O3)cc1 (centres undefined),0
N#Cc1c(NCCCO)nc(-c2ccccc2)c2c1CCCC2,0
Oc1ccc(-n2cnnn2)cc1,-7
SMILES,Insulin prom act
CCOC(=O)/C(C#N)=C\C1=C(N2CCCC2)CC(C)(C)OC1,-3
O=C(CN1C(=O)c2ccccc2C1=O)Nc1ccccc1C(=O)N1CCCC1,127
O=C(O)CCC1=C2c3ccccc3CCN2C(=O)CC1,450*
CCOC(=O)c1cc(C)n(CCCN2CCOCC2)c1C,86*
COC(=O)C1=C(C)NC(=S)NC1c1ccc(-c2ccccc2C(=O)OC)o1 (centres undefined),429*
COC(=O)c1[nH]nc(C(=O)OC(C)(C)C)c1-c1ccccc1,-8
CCOC(=O)c1ccc(S(=O)(=O)Nc2ccc3cn[nH]c3c2)cc1,5
CCN(CCCNC(=O)C1CCN(S(=O)(=O)N2CCOCC2)CC1)c1cccc(C)c1,114
Cc1ccc(N2CCCCn3c2nc2c3c(=O)n(CC(=O)O)c(=O)n2C)cc1,-9
O=S(=O)(c1cc(F)cc(F)c1)N1CCN(c2ncccn2)CC1,-7
CCOc1ccc2c(c1)/C(=C(\C(Cl)=C(Cl)Cl)[N+](=O)[O-])N2,376*
CC(C)NC(=O)Cn1c(SCC(=O)c2ccc(F)cc2)nc2ccccc21,224
COc1ccccc1CNC(=O)C1CCCN(S(C)(=O)=O)C1 (centres undefined),-7
CCN1CCC(NC(=O)Nc2cc(Cl)ccc2OC)CC1,0
O=C1COc2ccc(OCc3ccc(F)cc3)cc21,-6
CC(C)CNC(=O)c1cccc(NC(=O)C2CCCO2)c1 (centres undefined),438*
C=CCc1c(OC)ccc2ccc(=O)oc12,6
Cc1ccccc1C(=O)N1CCC(C(=O)Nc2ccc3c(c2)OCO3)CC1,-7
C=CCc1c(C)nc(SCC(=C)C)[nH]c1=O,8
CCCS(=O)(=O)c1c(S(=O)(=O)CCC)c2cc(-c3ccncc3)ccn2c1C(=O)OC,379*
O=C(c1ccc([N+](=O)[O-])c(CS(=O)(=O)c2ccc(Cl)cc2)c1)N1CCCCC1,118
CCN1C(=O)/C(=C\N2CCCc3ccccc32)SC1=S,-7
OC1(c2ccc(OC(F)F)cc2)CSC(=Nc2cccnc2)N1C1CC1 (centres undefined),9
CCCCC(=O)N(CCOC)c1nnc(-c2ccc(OC)cc2)s1,3
COC(=O)c1c(NC(=O)c2nn(C)cc2Cl)sc2c1CCCC2,3
CC(=O)Nc1ccc(NC(=O)Cn2cnc3c(cnn3C(C)(C)C)c2=O)cc1,431*
Cc1ccc(CCNC(=O)C2CCN(c3nn4c(=O)cc(C)nc4s3)CC2)cc1,108
O=[N+]([O-])c1ccc(Cl)c(/C=N/NC(=S)Nc2ccccc2)c1,5
O=C1CCCC(=O)N1c1ccc(N2CCN(c3ccc([N+](=O)[O-])cc3)CC2)c([N+](=O)[O-])c1,7
O=C(NCCCn1ccnc1)C(=O)NCc1ccccc1,-3
